Laboratory results: ChEMBL document CHEMBL2040780, “Antiarrhythmic properties of phenylpiperazine derivatives of phenytoin with α₁-adrenoceptor affinities” (Bioorg Med Chem, 2012)
Calls of active or inactive are those of the source.

Assays:
Rattus norvegicus [1] = assay: Antiarrhythmic activity in Wistar rat assessed as effect on heart beat at 10 mg/kg, iv after 1 min; assay type: functional
How it was run: (§1)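 Male Wistar rats (180–250 g), anaesthetised with thiopental 60 mg/kg ip. Standard lead II ECG recorded at 50 mm/s just before dosing and at 1, 5 and 15 min after. Heart rate and P–Q, Q–T and QRS intervals were read. n=6 per group, mean ± SEM, one-way ANOVA.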

Rattus norvegicus [2] = assay: Antiarrhythmic activity in Wistar rat assessed as effect on heart beat at 10 mg/kg, iv after 5 mins; assay type: functional; how it was run: as §1
Rattus norvegicus [3] = assay: Antiarrhythmic activity in Wistar rat assessed as effect on heart beat at 10 mg/kg, iv after 15 mins; assay type: functional; how it was run: as §1
Rattus norvegicus [4] = assay: Cardiotoxicity in Wistar rat assessed as effect on P-Q interval at 10 mg/kg, iv after 1 min; assay type: toxicity, organism-based; design: dose 10 mg/kg, route intravenous; conditions: in vivo; how it was run: as §1
Rattus norvegicus [5] = assay: Cardiotoxicity in Wistar rat assessed as effect on P-Q interval at 10 mg/kg, iv after 5 mins; assay type: toxicity, organism-based; design: dose 10 mg/kg, route intravenous; conditions: in vivo; how it was run: as §1
Rattus norvegicus [6] = assay: Cardiotoxicity in Wistar rat assessed as effect on P-Q interval at 10 mg/kg, iv after 15 mins; assay type: toxicity, organism-based; design: dose 10 mg/kg, route intravenous; conditions: in vivo, 0.25 h; how it was run: as §1
Rattus norvegicus [7] = assay: Cardiotoxicity in Wistar rat assessed as effect on Q-T interval at 10 mg/kg, iv after 1 min; assay type: toxicity, organism-based; design: dose 10 mg/kg, route intravenous; conditions: in vivo; how it was run: as §1
Rattus norvegicus [8] = assay: Cardiotoxicity in Wistar rat assessed as effect on Q-T interval at 10 mg/kg, iv after 5 mins; assay type: toxicity, organism-based; design: dose 10 mg/kg, route intravenous; conditions: in vivo; how it was run: as §1
Rattus norvegicus [9] = assay: Cardiotoxicity in Wistar rat assessed as effect on Q-T interval at 10 mg/kg, iv after 15 mins; assay type: toxicity, organism-based; design: dose 10 mg/kg, route intravenous; conditions: in vivo, 0.25 h; how it was run: as §1
Rattus norvegicus [10] = assay: Cardiotoxicity in Wistar rat assessed as effect on QRS interval at 10 mg/kg, iv after 1 min; assay type: toxicity, organism-based; design: dose 10 mg/kg, route intravenous; conditions: in vivo; how it was run: as §1
Rattus norvegicus [11] = assay: Cardiotoxicity in Wistar rat assessed as effect on QRS interval at 10 mg/kg, iv after 5 mins; assay type: toxicity, organism-based; design: dose 10 mg/kg, route intravenous; conditions: in vivo; how it was run: as §1
Rattus norvegicus [12] = assay: Cardiotoxicity in Wistar rat assessed as effect on QRS interval at 10 mg/kg, iv after 15 mins; assay type: toxicity, organism-based; design: dose 10 mg/kg, route intravenous; conditions: in vivo, 0.25 h; how it was run: as §1
Rattus norvegicus [13] = assay: Antiarrhythmic activity in iv dosed Wistar rat assessed as protection against barium chloride-induced extrasystoles administered 15 mins prior to barium chloride-challenge; assay type: functional; conditions: Heart
How it was run: (§2)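 Szekeres model in male Wistar rats. Activity is gradual disappearance of arrhythmia with restored sinus rhythm; protection against disturbances and death scored. Groups of 6 animals.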

Rattus norvegicus [14] = assay: Antiarrhythmic activity in dosed Wistar rat assessed as protection against barium chloride-induced fibrillation administered 15 mins prior to barium chloride-challenge; assay type: functional; conditions: Heart; how it was run: as §2
Rattus norvegicus [15] = assay: Antiarrhythmic activity in iv dosed barium chloride-induced Wistar rat arrhythmia model assessed as protection against mortality administered 15 mins prior to barium chloride-challenge; assay type: functional; conditions: Heart
How it was run: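 Male Wistar rats (180–250 g), groups of 6. Activity criterion: gradual disappearance of arrhythmia and restoration of sinus rhythm; protection against heart disturbances and death scored.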

Rattus norvegicus [16] = assay: Antiarrhythmic activity in Wistar rat assessed as protection against adrenaline-induced extrasystoles at 2.5 to 10 mg/kg, iv administered 15 mins prior to adrenaline-challenge; assay type: functional, organism-based; conditions: Heart
How it was run: (§3)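 Szekeres model in male Wistar rats anaesthetised with thiopental (60 mg/kg ip). Test compound given iv in water (2.5–10 mg/kg) 15 min before adrenaline 20 µg/kg iv. Scored for extrasystoles, bigeminy and mortality; activity means no premature beats and inhibited arrhythmia versus controls.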

Rattus norvegicus [17] = assay: Antiarrhythmic activity in Wistar rat assessed as protection against adrenaline-induced bigeminy at 2.5 to 10 mg/kg, iv administered 15 mins prior to adrenaline-challenge; assay type: functional, organism-based; conditions: Heart; how it was run: as §3
Rattus norvegicus [18] = assay: Antiarrhythmic activity in iv dosed Wistar rat assessed as protection against adrenaline-induced arrhythmia administered 15 mins prior to adrenaline-challenge; assay type: functional; conditions: Heart; how it was run: as §3
Rattus norvegicus [19] = assay: Hypotensive activity in normotensive Wistar rat assessed as decrease in systolic blood pressure at 2.5 to 10 mg/kg, iv at 1 min; assay type: organism-based, Artery; design: dose 2.5-10 mg/kg, route intravenous; conditions: in vivo
How it was run: (§4)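 Right carotid artery cannulated with heparin-saline-filled tubing for blood pressure recording. After 5 min stabilisation, compound injected iv into the caudal vein (2.5–10 mg/kg, 1 ml/kg). Systolic and diastolic pressure followed for 60 min. n=6 per group, mean ± SEM, one-way ANOVA.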

Rattus norvegicus [20] = assay: Hypotensive activity in normotensive Wistar rat assessed as decrease in diastolic blood pressure at 2.5 to 10 mg/kg, iv at 1 min; assay type: organism-based, Artery; design: dose 2.5-10 mg/kg, route intravenous; conditions: in vivo; how it was run: as §4
Rattus norvegicus [21] = assay: Hypotensive activity in normotensive Wistar rat assessed as decrease in systolic blood pressure at 2.5 to 10 mg/kg, iv after 1 min measured up to 60 mins; assay type: organism-based, Artery; design: dose 2.5-10 mg/kg, route intravenous; conditions: in vivo; how it was run: as §4
Rattus norvegicus [22] = assay: Hypotensive activity in normotensive Wistar rat assessed as decrease in diastolic blood pressure at 2.5 to 10 mg/kg, iv after 1 min measured up to 60 mins; assay type: organism-based, Artery; design: dose 2.5-10 mg/kg, route intravenous; conditions: in vivo; how it was run: as §4

Compound: COC(=O)C(C)N1C(=O)N(CC(O)CN2CCN(c3ccccc3OC)CC2)C(c2ccccc2)(c2ccccc2)C1=O.Cl (racemic)
- Activity (Rattus norvegicus [1]): 350 min⁻¹
- Activity (Rattus norvegicus [2]): 363 min⁻¹
- Activity (Rattus norvegicus [3]): 362 min⁻¹
- Activity (Rattus norvegicus [4]): 57 ms
- Activity (Rattus norvegicus [5]): 55 ms
- Activity (Rattus norvegicus [6]): 57 ms
- Activity (Rattus norvegicus [7]): 82 ms
- Activity (Rattus norvegicus [8]): 81 ms
- Activity (Rattus norvegicus [9]): 82 ms
- Activity (Rattus norvegicus [10]): 16 ms
- Activity (Rattus norvegicus [11]): 15 ms
- Activity (Rattus norvegicus [12]): 16 ms
- Activity (Rattus norvegicus [13]): inactive
- Activity (Rattus norvegicus [14]): inactive
- Activity (Rattus norvegicus [15]): inactive
- Activity (Rattus norvegicus [16]): Active
- Activity (Rattus norvegicus [17]): Active
- ED50 (Rattus norvegicus [18]): 0.36 mg/kg
- Activity (Rattus norvegicus [19]): Toxic
- Activity (Rattus norvegicus [20]): Toxic
- Activity (Rattus norvegicus [21]): Non-toxic
- Activity (Rattus norvegicus [22]): Non-toxic
